Here are results for 13 compounds from ChEMBL document CHEMBL1153008, “Synthesis and antitubercular activity of novel 4-substituted imidazolyl-2,6-dimethyl-N3,N5-bisaryl-1,4-dihydropyridine-3,5-dicarboxamides” (2009).

Holding throughout (type): functional
Experiment [1] has as its system Jurkat. In words: Cytotoxicity against human Jurkat cells by MTT assay. In general terms: Tetrazolium dyes change colour on reduction, which living cells bring about.
The subject of experiment [2] is Raji. The experiment is described as follows: Cytotoxicity against human Raji cells by MTT assay.
The test system of experiment [3] is HeLa. In words: Cytotoxicity against human HeLa cells by MTT assay.
Experiment [4] is described as follows: Cytotoxicity against human Kga1 cells by MTT assay.
The test system of experiment [5] is Mycobacterium tuberculosis. The experiment is described as follows: Antitubercular activity against Mycobacterium tuberculosis H37Rv ATCC 27294 after 21 days by agar proportion method. Conditions: H37Rv ATCC 27294, 504 h. In short, it runs like this:
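Agar proportion method on Middlebrook 7H10 tubes against rifampicin/isoniazid-susceptible H37Rv. Inoculum: 4–7 day 7H9 broth culture at 37 °C, adjusted to McFarland no. 1, then diluted 10^-2 and 10^-4; 0.1 mL per tube. Incubated 21 days at 37 °C under 5–7% CO2. Colonies counted and compared with drug-free control. Two independent measurements.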

≈ marks a conversion by molar mass, not a printed value. A value given as a limit tells only on which side of the number the result lay.

By IC30 is commonly meant the point of the concentration-response curve where the effect stands at 30%. A word on the MIC: it is the lowest concentration that inhibits growth of the organism.

On to `CSc1ncc(C2C(C(=O)Nc3ccc(Cl)cc3)=C(C)NC(C)=C2C(=O)Nc2ccc(Cl)cc2)n1Cc1ccccc1`, for which the IC30 in experiment [1] is 12.3 µg/mL (≈ 19.9 µM); in experiment [2], 85.1 µg/mL (≈ 138 µM); in experiment [3] it was above 100 µg/mL; in experiment [4], 58.9 µg/mL (≈ 95.2 µM).
For `CSc1ncc(C2C(C(=O)Nc3cccc(Cl)c3)=C(C)NC(C)=C2C(=O)Nc2cccc(Cl)c2)n1Nc1ccccc1`, in experiment [5], the MIC was above 16 µg/mL.
In the case of `CSc1ncc(C2C(C(=O)Nc3cccc(Cl)c3)=C(C)NC(C)=C2C(=O)Nc2cccc(Cl)c2)n1Cc1ccccc1`, the concentration for an effect of 30% (IC30) in experiment [1] was 47.9 µg/mL (≈ 77.4 µM); in experiment [2] it was 69.2 µg/mL (≈ 112 µM); in experiment [3], above 100 µg/mL; in experiment [4], 26.3 µg/mL (≈ 42.5 µM).
`CSc1ncc(C2C(C(=O)Nc3cccnc3)=C(C)NC(C)=C2C(=O)Nc2cccnc2)n1Nc1ccccc1` registered a minimal inhibitory concentration (MIC) in experiment [5] above 16 µg/mL.
For the compound `CSc1ncc(C2C(C(=O)Nc3ccc(Cl)cc3)=C(C)NC(C)=C2C(=O)Nc2ccc(Cl)cc2)n1Nc1ccccc1`, the MIC in experiment [5] is above 16 µg/mL.
Consider `CSc1ncc(C2C(C(=O)Nc3ccc(Br)cc3)=C(C)NC(C)=C2C(=O)Nc2ccc(Br)cc2)n1Nc1ccccc1`, for which the MIC in experiment [5] is above 16 µg/mL.
Turning to `CSc1ncc(C2C(C(=O)Nc3ccccc3Cl)=C(C)NC(C)=C2C(=O)Nc2ccccc2Cl)n1Nc1ccccc1`, the minimal inhibitory concentration (MIC) in experiment [5] was above 16 µg/mL. Besides, the IC30 in experiment [1] was 7.76 µg/mL (≈ 12.5 µM); in experiment [2], 43.6 µg/mL (≈ 70.5 µM); in experiment [3] it was above 100 µg/mL; in experiment [4] it was above 100 µg/mL.
On to `CSc1ncc(C2C(C(=O)Nc3cccnc3)=C(C)NC(C)=C2C(=O)Nc2cccnc2)n1Cc1ccccc1`, for which the IC30 in experiment [1] worked out at 37.1 µg/mL (≈ 67.3 µM); in experiment [2], 75.8 µg/mL (≈ 137 µM); in experiment [3], 91.2 µg/mL (≈ 165 µM); in experiment [4], 27.5 µg/mL (≈ 49.9 µM).
With `CSc1ncc(C2C(C(=O)Nc3ccccn3)=C(C)NC(C)=C2C(=O)Nc2ccccn2)n1Cc1ccccc1`, the 30% effect concentration (IC30) in experiment [1] is 43.6 µg/mL (≈ 79.1 µM); in experiment [2] it was 60.2 µg/mL (≈ 109 µM); in experiment [3], above 100 µg/mL; in experiment [4], 19.1 µg/mL (≈ 34.5 µM).
As for `CSc1ncc(C2C(C(=O)Nc3ccccn3)=C(C)NC(C)=C2C(=O)Nc2ccccn2)n1Nc1ccccc1`, the MIC in experiment [5] is above 16 µg/mL. For the same compound, the IC30 was 13.5 µg/mL (≈ 24.4 µM) in experiment [1], above 100 µg/mL in experiment [2], 67.6 µg/mL (≈ 122 µM) in experiment [3] and above 100 µg/mL in experiment [4].
On to `COc1cccc2c1C(=O)c1c(O)c3c(c(O)c1C2=O)C[C@@](O)(C(=O)CO)C[C@@H]3O[C@H]1C[C@H](N)[C@H](O)[C@H](C)O1` [DOXORUBICIN], for which the IC30 is 2.13 µg/mL (≈ 3.92 µM) in experiment [1] and 1.51 µg/mL (≈ 2.78 µM) in experiment [2].
`NNC(=O)c1ccncc1` [ISONIAZID] returned an MIC in experiment [5] of 0.2 µg/mL (≈ 1.46 µM).
Take `CO[C@H]1/C=C/O[C@@]2(C)Oc3c(C)c(O)c4c(O)c(c(/C=N/N5CCN(C)CC5)c(O)c4c3C2=O)NC(=O)/C(C)=C\C=C\[C@H](C)[C@H](O)[C@@H](C)[C@@H](O)[C@@H](C)[C@H](OC(C)=O)[C@@H]1C` [RIFAMPIN]: 1 µg/mL (≈ 1.22 µM) was the least that counted as inhibitory in experiment [5] (MIC).
